Article PMC3607822 (The Journal of General Physiology, 2013)

Experiments:
[1] = target: CNGA3 N2R-A, 613X channels (Homo sapiens, UniProt Q16281, R101A/R103A); test: Inside-out patch clamp, CNGA3 N2R-A, 613X; format: biochemical
[2] = target: T1, CNGA3 675X homomeric channels (Homo sapiens, UniProt Q16281); test: Inside-out patch clamp, CNGA3 675X; format: biochemical
T1 sequence (Q16281 1-674 limits assumed): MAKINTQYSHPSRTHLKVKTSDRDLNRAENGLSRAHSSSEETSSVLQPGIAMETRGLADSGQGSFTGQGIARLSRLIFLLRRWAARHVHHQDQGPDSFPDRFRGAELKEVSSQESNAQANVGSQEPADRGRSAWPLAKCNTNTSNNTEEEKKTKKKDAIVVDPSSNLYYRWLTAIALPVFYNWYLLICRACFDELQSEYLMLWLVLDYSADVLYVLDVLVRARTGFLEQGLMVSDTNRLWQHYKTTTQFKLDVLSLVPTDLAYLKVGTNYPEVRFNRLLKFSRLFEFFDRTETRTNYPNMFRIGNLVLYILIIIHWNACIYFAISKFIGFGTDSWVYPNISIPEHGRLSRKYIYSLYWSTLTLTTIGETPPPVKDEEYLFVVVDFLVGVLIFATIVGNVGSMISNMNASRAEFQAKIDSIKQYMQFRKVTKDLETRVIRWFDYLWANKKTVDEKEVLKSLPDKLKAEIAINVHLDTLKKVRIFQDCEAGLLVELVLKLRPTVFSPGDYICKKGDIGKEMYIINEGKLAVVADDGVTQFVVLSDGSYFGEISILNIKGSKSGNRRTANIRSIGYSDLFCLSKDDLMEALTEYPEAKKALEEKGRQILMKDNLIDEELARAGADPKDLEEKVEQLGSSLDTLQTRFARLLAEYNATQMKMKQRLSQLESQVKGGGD

[3] = target: CNGA3 ΔN (51-107), 613X channels (Homo sapiens, UniProt Q16281, DEL51-107); test: Inside-out patch clamp, CNGA3 ΔN; format: biochemical
[4] = target: T2, CNGA3 RR-QQ (R643Q, R646Q) channels (Homo sapiens, UniProt Q16281, R643Q/R646Q); test: Inside-out patch clamp, CNGA3 RR-QQ; format: biochemical
T2 sequence (Q16281 1-694 R643Q/R646Q): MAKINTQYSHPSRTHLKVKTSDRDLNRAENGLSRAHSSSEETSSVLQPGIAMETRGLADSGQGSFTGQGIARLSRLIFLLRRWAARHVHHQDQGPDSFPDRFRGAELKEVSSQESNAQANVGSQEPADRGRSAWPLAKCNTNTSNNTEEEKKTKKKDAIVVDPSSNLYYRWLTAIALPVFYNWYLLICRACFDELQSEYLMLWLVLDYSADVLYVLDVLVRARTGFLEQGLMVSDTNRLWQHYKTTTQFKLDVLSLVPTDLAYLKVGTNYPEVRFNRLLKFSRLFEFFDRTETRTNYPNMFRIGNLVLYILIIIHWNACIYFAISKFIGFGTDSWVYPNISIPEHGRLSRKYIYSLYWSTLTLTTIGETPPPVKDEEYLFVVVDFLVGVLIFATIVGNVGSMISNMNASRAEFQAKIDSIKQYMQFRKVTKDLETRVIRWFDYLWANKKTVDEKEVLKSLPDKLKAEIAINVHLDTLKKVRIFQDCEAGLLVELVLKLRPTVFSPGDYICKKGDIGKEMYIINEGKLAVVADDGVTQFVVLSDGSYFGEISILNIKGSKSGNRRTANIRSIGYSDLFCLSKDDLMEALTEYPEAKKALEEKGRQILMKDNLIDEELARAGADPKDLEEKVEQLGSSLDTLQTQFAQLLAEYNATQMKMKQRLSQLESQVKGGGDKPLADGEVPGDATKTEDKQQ

[5] = target: CNGA3 D609K channels (Homo sapiens, UniProt Q16281, D609K); test: Inside-out patch clamp, CNGA3 D609K; format: biochemical; conditions: estimated using tetracaine block
[6] = target: CNGA3 N5R-A, 613X channels (Homo sapiens, UniProt Q16281, R72A/R75A/R81A/R82A/R86A); test: Inside-out patch clamp, CNGA3 N5R-A, 613X; format: biochemical
[7] = target: wild-type CNGA2 with CNGB3 channels (UniProt Q00195+Q9NQW8); test: Inside-out patch clamp, CNGA2 with CNGB3; format: biochemical, rat, human; conditions: 1 µM PIP3
Outline: (§1)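 Subunit cRNAs (~20 ng, B in excess over A) injected into stage IV Xenopus oocytes; inside-out patches 2–7 d later, 20–22°C, symmetric 130 mM NaCl, 0.2 mM EDTA, 3 mM Hepes pH 7.2. Heteromer formation checked by 25 µM l-cis-diltiazem with 1 mM cGMP. diC8 phosphoinositides applied intracellularly in phosphatase-inhibitor cocktail. cGMP dose–response at +80 mV, leak-subtracted, Hill fit before/after for K1/2; mean ± SEM.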

[8] = target: GST fusion A3C-635X (Homo sapiens, UniProt Q16281); test: In vitro PIP3-agarose bead pull-down, A3C-635X; format: binding; conditions: PIP3-agarose beads, anti-GST immunoblot; compared with A3C
Outline: (§2)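 Recombinant GST fusions of channel fragments expressed in E. coli and purified; soluble fraction kept after 20,000 g, 4°C, 30 min. Protein (2 µg/ml) rocked with PIP3- or control agarose beads, 2 h, 4°C, in 10 mM Hepes pH 7.4, 50 mM NaCl, 2 mM EDTA, 0.25% Triton X-100, 0.25% NP-40. Five washes, elution in sample buffer, reducing SDS gel, anti-GST (1:2,000, overnight) immunoblot, chemiluminescence; […].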

[9] = target: CNGA1 with CNGB3 channels (UniProt Q00194+Q9NQW8); test: Inside-out patch clamp, CNGA1 with CNGB3; format: biochemical, bovine, human; conditions: 1 µM PIP3
Outline: as §1

[10] = target: GST fusion of CNGA3 C-terminal region (A3C, amino acids 612–694) (Homo sapiens, UniProt Q16281); test: In vitro PIP3-agarose bead pull-down, A3C; format: binding; conditions: PIP3-agarose beads, anti-GST immunoblot; not quantitative
Outline: as §2

[11] = target: A2ΔN+B3 channels (UniProt Q00195+Q9NQW8, DEL61-90); test: Inside-out patch clamp, A2ΔN+B3; format: biochemical, rat, human; conditions: 1 µM PIP3
Outline: as §1

[12] = target: GST fusion A3N7R-A (Homo sapiens, UniProt Q16281, R101A/R103A/R72A/R75A/R81A/R82A/R86A); test: In vitro PIP3-agarose bead pull-down, A3N7R-A; format: binding; conditions: PIP3-agarose beads, anti-GST immunoblot; compared with A3N
Outline: as §2

[13] = target: GST fusion of CNGA3 N-terminal region (A3N, amino acids 1–164) (Homo sapiens, UniProt Q16281); test: In vitro PIP3-agarose bead pull-down, A3N; format: binding; conditions: PIP3-agarose beads, anti-GST immunoblot
Outline: as §2

[14] = read-out: K1/2 cGMP, +80 mV, no PIPn

Sequence of CNGA1 with CNGB3 channels (Q00194 whole entry): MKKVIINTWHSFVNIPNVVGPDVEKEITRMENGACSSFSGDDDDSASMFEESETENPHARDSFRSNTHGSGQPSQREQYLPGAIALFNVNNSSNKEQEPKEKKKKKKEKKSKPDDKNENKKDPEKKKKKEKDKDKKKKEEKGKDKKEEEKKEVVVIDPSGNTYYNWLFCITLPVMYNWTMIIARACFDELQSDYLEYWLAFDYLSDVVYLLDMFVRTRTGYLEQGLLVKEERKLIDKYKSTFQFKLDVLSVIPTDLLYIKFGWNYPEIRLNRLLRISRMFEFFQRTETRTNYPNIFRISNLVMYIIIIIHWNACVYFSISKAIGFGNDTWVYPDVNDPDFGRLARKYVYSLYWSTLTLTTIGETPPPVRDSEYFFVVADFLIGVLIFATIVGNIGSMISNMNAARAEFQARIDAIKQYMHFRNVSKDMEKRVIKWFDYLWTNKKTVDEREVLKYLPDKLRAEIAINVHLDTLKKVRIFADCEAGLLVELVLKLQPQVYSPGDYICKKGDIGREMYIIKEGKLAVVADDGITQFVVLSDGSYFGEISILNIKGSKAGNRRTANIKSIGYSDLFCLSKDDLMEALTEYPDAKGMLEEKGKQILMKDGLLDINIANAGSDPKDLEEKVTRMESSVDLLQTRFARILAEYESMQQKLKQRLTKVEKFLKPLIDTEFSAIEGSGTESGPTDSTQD
Sequence of CNGA1 with CNGB3 channels (Q9NQW8 whole entry): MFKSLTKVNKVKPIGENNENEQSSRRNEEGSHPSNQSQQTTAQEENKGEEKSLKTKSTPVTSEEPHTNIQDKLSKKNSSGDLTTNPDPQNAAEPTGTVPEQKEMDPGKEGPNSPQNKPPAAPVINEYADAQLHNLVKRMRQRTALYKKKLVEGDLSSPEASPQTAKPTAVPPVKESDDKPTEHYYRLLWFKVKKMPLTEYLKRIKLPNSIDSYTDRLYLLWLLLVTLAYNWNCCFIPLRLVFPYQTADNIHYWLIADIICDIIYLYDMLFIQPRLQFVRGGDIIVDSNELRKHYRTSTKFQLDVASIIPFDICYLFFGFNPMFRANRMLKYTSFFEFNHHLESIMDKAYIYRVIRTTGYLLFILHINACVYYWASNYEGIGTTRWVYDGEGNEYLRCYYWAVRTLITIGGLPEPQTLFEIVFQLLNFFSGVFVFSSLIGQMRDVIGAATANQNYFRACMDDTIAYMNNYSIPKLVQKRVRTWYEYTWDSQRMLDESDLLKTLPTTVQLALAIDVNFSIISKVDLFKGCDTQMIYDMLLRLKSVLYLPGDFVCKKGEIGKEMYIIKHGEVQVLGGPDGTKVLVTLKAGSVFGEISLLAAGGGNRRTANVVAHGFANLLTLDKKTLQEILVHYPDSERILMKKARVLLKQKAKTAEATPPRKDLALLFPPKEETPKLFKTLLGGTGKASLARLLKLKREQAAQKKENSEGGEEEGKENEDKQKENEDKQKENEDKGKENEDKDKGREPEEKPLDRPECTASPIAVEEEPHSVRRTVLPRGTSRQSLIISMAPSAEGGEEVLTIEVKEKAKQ

Hill coefficient ([1]; cGMP activation)	EC50 [1, 14]	Hill coefficient ([2]; cGMP activation)	EC50 [2, 14]	Hill coefficient ([3]; cGMP activation)	EC50 [3, 14]	Hill coefficient ([4]; cGMP activation)	EC50 [4, 14]	Po max cGMP ([4]; saturating cGMP)	Po max cGMP [5]	Hill coefficient ([6]; cGMP activation)	EC50 [6, 14]	regulation of K1/2 cGMP by PIP3 [7]	in vitro PIP3 binding [8]	regulation of K1/2 cGMP by PIP3 [9]	in vitro PIP3 binding [10]	regulation of K1/2 cGMP by PIP3 [11]	in vitro PIP3 binding [12]	in vitro PIP3 binding [13]	Compound	PIP3-induced change in cAMP efficacy ([2]; 1 µM PIP3)
1.68 ± 0.03 (4)	16.1 ± 0.59 µM	1.88 ± 0.05 (4)	9.22 ± 0.55 µM	1.90 ± 0.06 (4)	11.1 ± 2.28 µM	2.00 ± 0.00 (3)	7.45 ± 0.63 µM	0.94 ± 0.01 (3)	0.78 ± 0.01	1.71 ± 0.05 (8)	16.7 ± 0.98 µM								Nc1nc2c(ncn2[C@@H]2O[C@@H]3COP(=O)(O)O[C@H]3[C@H]2O)c(=O)[nH]1 [cGMP, cyclic guanosine monophosphate]	
												PIP3-sensitive	attenuated binding to PIP3 beads	PIP3-sensitive	binding was observed	insensitive to regulation by PIP3	attenuated binding to PIP3 beads	able to directly bind PIP3	phosphatidylinositol (3,4,5)-trisphosphate [PIP3]	preserved the PIP3-induced change in cAMP efficacy
